Assay [1] deals with Human immunodeficiency virus 1. The assay is described as follows: Antiviral activity against wild type HIV1 virus. In kind it is functional, organism-based. In a few lines:
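HEK 293T cells grown in DMEM with 10% FBS and Pen/Strep/Glutamine. Seeded at 700 cells/well, cultured 24 h at 37 °C under 5% CO₂. Serially diluted compound in DMSO added, then 1 h at 37 °C. HIV reporter virus added at MOI about 1.0, cells cultured a further 48 h at 37 °C. Luciferase read-out with Bright-Glo reagent.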

For the next assay, the system named is HEK293. In words: Cytotoxicity against HEK293T cells. In kind it is functional. Conditions: Homo sapiens. In short, it runs like this: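 293T cells seeded at 700 cells/well and cultured 24 h at 37 °C under 5% CO₂. Serially diluted compound in DMSO added to uninfected cells, then a further 48 h at 37 °C. Viability read by fluorescence after Alamar Blue (diluted 1:1 in DMEM) and 4 h at room temperature.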

The values that follow come from ChEMBL document CHEMBL1138087, “Synthesis and evaluation of N-aryl pyrrolidinones as novel anti-HIV-1 agents. Part 1” (Bioorg Med Chem Lett, 2006).

`COc1ccc([C@H]2CC(=O)N(c3cccnc3)C2)cc1OC1CCCC1` showed an EC50 in assay [1] of 2.37 µM. The CC50 with HEK293 is greater than 10 µM.
The compound `COc1ccc([C@H]2CC(=O)N(c3cccc(O)c3)C2)cc1OC1CCCC1` yielded an EC50 in assay [1] of 1.78 µM. The CC50 in the assay on HEK293 is greater than 10 µM.
The matching figures for `COc1ccc([C@H]2CC(=O)N(c3cccc(NCCCc4ccccc4)c3)C2)cc1OC1CCCC1`: 7.9 µM and greater than 10 µM.
In turn, `COc1ccc([C@H]2CC(=O)N(c3cccc(NCc4ccoc4)c3)C2)cc1OC1CCCC1` had an EC50 in assay [1] of 1.96 µM. Also, the CC50 in the assay with HEK293 was greater than 10 µM.
`COc1cccc(C(=O)C(=O)Nc2cccc(N3C[C@@H](c4ccc(OC)c(OC5CCCC5)c4)CC3=O)c2)c1` showed an EC50 in assay [1] of 0.502 µM. Also, in the assay with HEK293, the CC50 is greater than 10 µM.
Consider `COc1ccc(OC)c(S(=O)(=O)Nc2cccc(N3C[C@@H](c4ccc(OC)c(OC5CCCC5)c4)CC3=O)c2)c1`, for which a half-maximal response in assay [1] (EC50) required 0.104 µM. Moreover, in the assay with HEK293, the half-maximal cytotoxic concentration (CC50) came to 7.59 µM.
In assay [1], `COc1ccc([C@H]2CC(=O)N(c3cccc(C#N)c3)C2)cc1OC1CCCC1` displayed an EC50 of 0.52 µM. The compound also registered a CC50 in the assay with HEK293 greater than 10 µM.
In turn, `COc1ccc([C@H]2CC(=O)N(c3ccccc3C)C2)cc1OC1CCCC1` had an EC50 in assay [1] greater than 10 µM. Besides, the CC50 in the assay with HEK293 was greater than 10 µM.
In assay [1], `COc1ccc([C@H]2CC(=O)N(c3cccc(NC(=O)C(=O)c4cccc(N(C)C)c4)c3)C2)cc1OC1CCCC1` registered an EC50 of 0.124 µM. Also, the CC50 with HEK293 was greater than 10 µM.
`COc1ccc([C@H]2CC(=O)N(c3ccc(C)cc3)C2)cc1OC1CCCC1` yielded an EC50 in assay [1] of 3.26 µM. This compound gave a CC50 in the assay on HEK293 greater than 10 µM.
Turning to `COc1ccc([C@H]2CC(=O)N(c3ccc(C)c(N)c3)C2)cc1OC1CCCC1`, in assay [1], the EC50 stood at 0.196 µM. Further, the CC50 with HEK293 was greater than 10 µM.
The compound `COc1ccc([C@H]2CC(=O)N(c3cccc(S(C)(=O)=O)c3)C2)cc1OC1CCCC1` gave an EC50 in assay [1] greater than 10 µM. In the assay on HEK293, this compound registered a CC50 greater than 10 µM.
In turn, `COc1ccc([C@H]2CC(=O)N(c3ccc(C(F)(F)F)cc3)C2)cc1OC1CCCC1` had an EC50 in assay [1] of 3.62 µM. Besides, the CC50 in the assay with HEK293 is greater than 10 µM.
In assay [1], `COc1ccc([C@H]2CC(=O)N(c3cccc(NCC4CCOC4)c3)C2)cc1OC1CCCC1` (stereo partly drawn) showed an EC50 of 1.02 µM. Moreover, the CC50 in the assay with HEK293 was greater than 10 µM.
Consider `CCCCNc1cccc(N2C[C@@H](c3ccc(OC)c(OC4CCCC4)c3)CC2=O)c1`, for which the response in assay [1] was half-maximal at 6.96 µM (EC50). In the assay on HEK293, this compound came in with a CC50 greater than 10 µM.
`COc1ccc([C@H]2CC(=O)N(c3ccc([S+](C)[O-])cc3)C2)cc1OC1CCCC1` (stereo partly drawn): the response in assay [1] was half-maximal at 0.04 µM (EC50). In the assay with HEK293, half-maximal cytotoxicity (CC50) was put at 7.51 µM.
The matching figures for `COc1ccc([C@H]2CC(=O)N(c3cc(N)cc(N)c3)C2)cc1OC1CCCC1`: greater than 10 µM and greater than 10 µM.
`COc1ccc([C@H]2CC(=O)N(c3cccc(N(C)C)c3)C2)cc1OC1CCCC1`: in assay [1], the EC50 was determined as 4.71 µM. The compound also returned a CC50 in the assay with HEK293 greater than 10 µM.
In assay [1], `COc1ccc([C@H]2CC(=O)N(C(=O)c3ccccc3)C2)cc1OC1CCCC1` showed an EC50 greater than 10 µM. This compound also returned a CC50 in the assay with HEK293 greater than 10 µM.
`COc1ccc([C@H]2CC(=O)N(c3ccc(N)cc3)C2)cc1OC1CCCC1` displayed an EC50 in assay [1] of 1.86 µM. Besides, in the assay with HEK293, the CC50 was greater than 10 µM.
In turn, `COc1ccc([C@H]2CC(=O)N(c3cccc(N)c3C)C2)cc1OC1CCCC1` returned an EC50 in assay [1] greater than 10 µM. For the same compound, the CC50 in the assay on HEK293 is greater than 10 µM.
Consider `COc1ccc([C@H]2CC(=O)N(c3cccc(C(F)(F)F)c3)C2)cc1OC1CCCC1`, for which the EC50 in assay [1] was found to be 2.95 µM. This compound yielded a CC50 with HEK293 greater than 10 µM.
Compound `COc1ccc([C@H]2CC(=O)N(c3ccc(S(C)(=O)=O)cc3)C2)cc1OC1CCCC1` yielded an EC50 in assay [1] of 0.18 µM. Further, the CC50 with HEK293 was greater than 10 µM.
In turn, `COc1ccc([C@H]2CC(=O)N(Cc3cccc(C#N)c3)C2)cc1OC1CCCC1` yielded an EC50 in assay [1] greater than 10 µM. The half-maximal cytotoxic concentration (CC50) with HEK293 was greater than 10 µM.
In assay [1], `COc1ccc([C@H]2CC(=O)N(C(C)=O)C2)cc1OC1CCCC1` registered an EC50 greater than 10 µM. In the assay with HEK293, this compound gave a CC50 greater than 10 µM.
Regarding `COc1ccc([C@H]2CC(=O)N(c3cccc(C)c3)C2)cc1OC1CCCC1`, the EC50 in assay [1] turned out to be 0.419 µM. Also, the CC50 with HEK293 was greater than 10 µM.
In assay [1], `COc1ccc([C@H]2CC(=O)N(c3cccc(NC(=O)C(=O)c4cccs4)c3)C2)cc1OC1CCCC1` had an EC50 of 0.502 µM. The CC50 with HEK293 is greater than 10 µM.
As for `COc1ccc([C@H]2CC(=O)N(c3cccc(NS(=O)(=O)c4cccc(OC(F)(F)F)c4)c3)C2)cc1OC1CCCC1`, in assay [1], it took 0.8 µM to reach a half-maximal effect (EC50). Also, the CC50 with HEK293 is greater than 10 µM.
For `COc1ccc([C@H]2CC(=O)N(Cc3cccc(N)c3)C2)cc1OC1CCCC1`, in assay [1], the EC50 is greater than 10 µM. The compound also came in with a CC50 in the assay with HEK293 greater than 10 µM.
Consider `COc1ccc([C@H]2CC(=O)N(c3ccccc3)C2)cc1OC1CCCC1`, for which the midpoint of the response in assay [1], the EC50, lay at 2.28 µM. In the assay on HEK293, this compound showed a CC50 greater than 10 µM.
In the case of `COc1ccc([C@H]2CC(=O)N(c3ccncc3)C2)cc1OC1CCCC1`, in assay [1], the EC50 worked out at 0.11 µM. Besides, the CC50 with HEK293 was greater than 10 µM.
As to `COc1ccc([C@H]2CC(=O)N(c3ccccc3N)C2)cc1OC1CCCC1`, the EC50 in assay [1] is greater than 10 µM. Moreover, in the assay with HEK293, the half-maximal cytotoxic concentration (CC50) is greater than 10 µM.
Regarding `COc1ccc([C@H]2CC(=O)N(c3cccc(NC(=O)C(C)=O)c3)C2)cc1OC1CCCC1`, the EC50 in assay [1] is 5.79 µM. In the assay on HEK293, this compound registered a CC50 greater than 10 µM.
`COc1ccc([C@H]2CC(=O)N(c3ccc(C#N)cc3)C2)cc1OC1CCCC1`: the EC50 in assay [1] came out at 0.66 µM. For the same compound, the CC50 in the assay with HEK293 is greater than 10 µM.
In assay [1], `COc1ccc([C@H]2CC(=O)N(c3ccccc3C#N)C2)cc1OC1CCCC1` registered an EC50 greater than 10 µM. This compound gave a CC50 in the assay on HEK293 greater than 10 µM.
Regarding `COc1ccc([C@H]2CC(=O)N(c3ccccc3C(F)(F)F)C2)cc1OC1CCCC1`, the EC50 in assay [1] was greater than 10 µM. Besides, the CC50 with HEK293 was greater than 10 µM.
In assay [1], `COc1ccc([C@H]2CC(=O)N(c3cc(N)cc(F)c3)C2)cc1OC1CCCC1` returned an EC50 of 0.08 µM. In addition, in the assay on HEK293, the CC50 is greater than 10 µM.
Compound `COc1ccc([C@H]2CC(=O)N(Cc3cccc([N+](=O)[O-])c3)C2)cc1OC1CCCC1` showed an EC50 in assay [1] greater than 10 µM. Further, in the assay with HEK293, the CC50 is greater than 10 µM.
For `COc1ccc([C@H]2CC(=O)N(c3ccccn3)C2)cc1OC1CCCC1`, the EC50 in assay [1] came out at 2.63 µM. In the assay on HEK293, this compound displayed a CC50 greater than 10 µM.
The compound `COc1ccc([C@H]2CC(=O)N(c3cccc(NS(=O)(=O)c4ccc(F)cc4)c3)C2)cc1OC1CCCC1` registered an EC50 in assay [1] of 0.102 µM. For the same compound, the CC50 with HEK293 is greater than 10 µM.
On to `COc1ccc([C@H]2CC(=O)N(c3cccc([S+](C)[O-])c3)C2)cc1OC1CCCC1` (stereo partly drawn), for which the EC50 in assay [1] was greater than 10 µM. The compound further yielded a CC50 with HEK293 greater than 10 µM.
Take `COc1ccc(S(=O)(=O)Nc2cccc(N3C[C@@H](c4ccc(OC)c(OC5CCCC5)c4)CC3=O)c2)cc1`: the EC50 in assay [1] amounted to 0.256 µM. In the assay with HEK293, this compound came in with a CC50 greater than 10 µM.
Consider `COc1ccc([C@H]2CC(=O)N(c3cccc(NS(=O)(=O)c4c(Br)nn(C)c4Cl)c3)C2)cc1OC1CCCC1`, for which, in assay [1], the EC50 was found to be 0.053 µM. In addition, in the assay on HEK293, the CC50 is greater than 10 µM.
In assay [1], `COc1ccc([C@@H]2CNC(=O)C2)cc1OC1CCCC1` [(-)-ROLIPRAM] yielded an EC50 greater than 10 µM. This compound also yielded a CC50 in the assay with HEK293 greater than 10 µM.

As a reminder, the EC50 is the concentration at which the effect is half-maximal. By CC50 is commonly meant the concentration that lowers cell viability or growth by half. High values mean better tolerance by the cells, low ones harm at low concentration.
